Assays:
[1] = biological target: Cyclin-dependent kinase 1/cyclin B1 (Homo sapiens, UniProt P06493); assay: Inhibition of CDK1/Cyclin B (unknown origin) expressed in baculoviral infected insect Sf9 cells using histone H1 as substrate in presence of [gamma-33P]ATP; assay type: cell-based
[2] = biological target: Cyclin-dependent kinase 4/cyclin D1 (Homo sapiens, UniProt P11802); assay: Inhibition of CDK4/Cyclin D1 (unknown origin) using RPPTLSPIPHIPR peptide as substrate in presence of [gamma-33P]ATP; assay type: protein-complex assay
Sequence of Cyclin-dependent kinase 4/cyclin D1 (P11802 whole entry): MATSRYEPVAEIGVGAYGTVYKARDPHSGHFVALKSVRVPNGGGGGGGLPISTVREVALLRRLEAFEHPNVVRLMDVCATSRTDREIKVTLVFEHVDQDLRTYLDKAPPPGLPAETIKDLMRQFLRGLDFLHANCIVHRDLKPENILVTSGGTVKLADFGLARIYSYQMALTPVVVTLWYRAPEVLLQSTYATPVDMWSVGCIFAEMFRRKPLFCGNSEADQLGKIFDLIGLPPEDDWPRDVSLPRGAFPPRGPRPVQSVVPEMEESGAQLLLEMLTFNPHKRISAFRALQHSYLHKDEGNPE
Sequence of Cyclin-dependent kinase 4/cyclin D1 (P24385 whole entry, further chain): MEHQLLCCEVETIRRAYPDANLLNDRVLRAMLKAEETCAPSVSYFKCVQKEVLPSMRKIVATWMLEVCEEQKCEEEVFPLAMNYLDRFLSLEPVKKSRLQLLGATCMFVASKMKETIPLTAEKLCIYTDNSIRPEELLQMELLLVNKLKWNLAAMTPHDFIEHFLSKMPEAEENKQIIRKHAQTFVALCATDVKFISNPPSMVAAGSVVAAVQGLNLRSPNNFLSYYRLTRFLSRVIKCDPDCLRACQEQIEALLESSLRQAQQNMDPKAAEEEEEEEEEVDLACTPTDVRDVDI

[3] = biological target: Cyclin-dependent kinase 5/CDK5 activator 1 (Homo sapiens, UniProt Q00535); assay: Inhibition of CDK5/p35NCK (unknown origin) using histone H1 as substrate in presence of [gamma-33P]ATP; assay type: protein-complex assay
Sequence of Cyclin-dependent kinase 5/CDK5 activator 1 (Q00535 whole entry): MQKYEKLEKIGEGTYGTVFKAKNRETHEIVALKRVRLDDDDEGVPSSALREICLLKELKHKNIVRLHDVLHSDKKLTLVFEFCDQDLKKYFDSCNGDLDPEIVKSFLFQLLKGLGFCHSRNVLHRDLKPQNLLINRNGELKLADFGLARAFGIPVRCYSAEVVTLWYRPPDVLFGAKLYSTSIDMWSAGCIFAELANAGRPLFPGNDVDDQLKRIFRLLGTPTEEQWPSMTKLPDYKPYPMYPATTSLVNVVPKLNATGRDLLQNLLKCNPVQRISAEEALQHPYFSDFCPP
Sequence of Cyclin-dependent kinase 5/CDK5 activator 1 (Q15078 whole entry, further chain): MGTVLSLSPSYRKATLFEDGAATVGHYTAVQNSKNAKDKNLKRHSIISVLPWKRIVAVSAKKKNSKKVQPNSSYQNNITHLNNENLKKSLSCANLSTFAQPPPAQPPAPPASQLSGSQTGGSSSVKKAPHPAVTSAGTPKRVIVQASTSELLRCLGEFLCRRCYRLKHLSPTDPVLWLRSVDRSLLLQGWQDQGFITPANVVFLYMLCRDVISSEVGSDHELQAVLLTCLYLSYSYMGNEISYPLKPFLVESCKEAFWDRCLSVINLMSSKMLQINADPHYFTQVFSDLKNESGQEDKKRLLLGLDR

CDK7/Cyclin H/MNAT1 = CDK7/Cyclin H/MNAT1 (Homo sapiens, UniProt P50613); assay: Inhibition of CDK7/Cyclin H/MAT1 (unknown origin) using (YSPTSPS)2KK peptide as substrate in presence of [gamma-33P]ATP; assay type: protein-complex assay
Sequence of CDK7/Cyclin H/MNAT1 (P51946 whole entry): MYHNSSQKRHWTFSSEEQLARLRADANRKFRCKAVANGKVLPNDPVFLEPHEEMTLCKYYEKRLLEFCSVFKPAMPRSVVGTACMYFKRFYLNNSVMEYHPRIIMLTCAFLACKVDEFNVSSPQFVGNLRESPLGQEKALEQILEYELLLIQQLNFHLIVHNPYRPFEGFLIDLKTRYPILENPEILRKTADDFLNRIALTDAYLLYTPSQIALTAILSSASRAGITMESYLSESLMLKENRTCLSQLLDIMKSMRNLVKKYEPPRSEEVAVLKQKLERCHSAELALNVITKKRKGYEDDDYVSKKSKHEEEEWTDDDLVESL
Sequence of CDK7/Cyclin H/MNAT1 (P50613 whole entry): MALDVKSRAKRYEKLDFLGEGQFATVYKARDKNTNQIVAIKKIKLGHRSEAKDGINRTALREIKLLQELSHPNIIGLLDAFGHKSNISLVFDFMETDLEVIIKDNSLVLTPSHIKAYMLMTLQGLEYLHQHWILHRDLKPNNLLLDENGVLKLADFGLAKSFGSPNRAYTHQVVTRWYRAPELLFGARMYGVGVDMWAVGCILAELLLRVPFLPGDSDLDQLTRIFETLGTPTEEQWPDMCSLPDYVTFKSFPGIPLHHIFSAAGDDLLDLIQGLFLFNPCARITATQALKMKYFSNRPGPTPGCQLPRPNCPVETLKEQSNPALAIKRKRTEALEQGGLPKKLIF
Sequence of CDK7/Cyclin H/MNAT1 (P51948 whole entry, further chain): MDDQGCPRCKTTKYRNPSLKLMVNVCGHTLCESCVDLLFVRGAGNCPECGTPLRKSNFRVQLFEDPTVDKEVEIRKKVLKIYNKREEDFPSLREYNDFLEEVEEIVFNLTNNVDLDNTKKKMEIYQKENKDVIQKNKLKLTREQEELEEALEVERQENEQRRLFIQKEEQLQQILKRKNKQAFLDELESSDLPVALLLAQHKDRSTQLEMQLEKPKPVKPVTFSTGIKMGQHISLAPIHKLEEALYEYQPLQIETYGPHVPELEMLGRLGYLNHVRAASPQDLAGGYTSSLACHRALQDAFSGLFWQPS

[4] = biological target: T1, Cyclin-dependent kinase 2/cyclin E1 (Homo sapiens, UniProt P24941); assay: Inhibition of CDK2/Cyclin E (unknown origin) expressed in baculoviral infected insect Sf9 cells using histone H1 as substrate in presence of [gamma-33P]ATP
K562 [5] = assay: Cytotoxicity against human K562 cells assessed as cell viability after 72 hrs by fluorescence microplate reader method; assay type: functional, cell-based; details: K562, 72 h
In short: (§1)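 Cells were exposed to three-fold compound dilutions in triplicate for 72 h. Viability was read after adding Calcein AM, as live-cell fluorescence at 485/538 nm (excitation/emission).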

MCF7 [6] = assay: Cytotoxicity against human MCF7 cells assessed as cell viability after 72 hrs by fluorescence microplate reader method; assay type: functional, cell-based; details: MCF7, 72 h; in short: as §1
[7] = Cytotoxicity against human G361 cells assessed as cell viability after 72 hrs by fluorescence microplate reader method; assay type: functional, cell-based; details: G-361, 72 h; in short: as §1
G-361 = assay: Induction of apoptosis in human G361 cells assessed as activation of caspases-3/7 at 50 uM using Ac-DEVD-AMC as substrate after 6 hrs by fluorescence microplate reader method relative to control; assay type: functional
In short: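 G361 cells were seeded at 20,000 cells/well overnight, then treated with compound for 24 h. A 3x caspase-3/7 buffer (HEPES pH 7.4, NaCl, KCl, MgCl2, EGTA, Nonidet P40, CHAPS, sucrose, DTT, PMSF) containing Ac-DEVD-AMC substrate was added, and plates were incubated at 37 °C. Fluorescence at 346/442 nm was read after 6 h and expressed relative to untreated control.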

K562 [8] = assay: Cytotoxicity against human K562 cells assessed as cell viability at 50 uM after 72 hrs by fluorescence microplate reader method; assay type: functional; details: K562, 72 h, read-out: Activity
MCF7 [9] = assay: Cytotoxicity against human MCF7 cells assessed as cell viability at 50 uM after 72 hrs by fluorescence microplate reader method; assay type: functional; details: MCF7, 72 h, read-out: Activity
[10] = Cytotoxicity against human G361 cells assessed as cell viability at 50 uM after 72 hrs by fluorescence microplate reader method; assay type: functional; details: G-361, 72 h, read-out: Activity
[11] = biological target: T1, Cyclin-dependent kinase 2/cyclin E1; assay: Inhibition of CDK2/Cyclin E (unknown origin); assay type: protein-complex assay

Sequence of Cyclin-dependent kinase 1/cyclin B1 (P06493 whole entry): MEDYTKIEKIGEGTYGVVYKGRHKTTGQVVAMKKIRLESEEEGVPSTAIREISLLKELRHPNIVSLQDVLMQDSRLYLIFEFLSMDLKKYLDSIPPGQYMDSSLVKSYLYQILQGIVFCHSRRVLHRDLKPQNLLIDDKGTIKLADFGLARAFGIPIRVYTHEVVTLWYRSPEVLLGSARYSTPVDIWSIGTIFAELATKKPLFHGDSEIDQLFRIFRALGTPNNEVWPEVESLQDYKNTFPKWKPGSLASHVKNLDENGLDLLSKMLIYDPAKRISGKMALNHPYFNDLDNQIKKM
Sequence of Cyclin-dependent kinase 1/cyclin B1 (P14635 whole entry, further chain): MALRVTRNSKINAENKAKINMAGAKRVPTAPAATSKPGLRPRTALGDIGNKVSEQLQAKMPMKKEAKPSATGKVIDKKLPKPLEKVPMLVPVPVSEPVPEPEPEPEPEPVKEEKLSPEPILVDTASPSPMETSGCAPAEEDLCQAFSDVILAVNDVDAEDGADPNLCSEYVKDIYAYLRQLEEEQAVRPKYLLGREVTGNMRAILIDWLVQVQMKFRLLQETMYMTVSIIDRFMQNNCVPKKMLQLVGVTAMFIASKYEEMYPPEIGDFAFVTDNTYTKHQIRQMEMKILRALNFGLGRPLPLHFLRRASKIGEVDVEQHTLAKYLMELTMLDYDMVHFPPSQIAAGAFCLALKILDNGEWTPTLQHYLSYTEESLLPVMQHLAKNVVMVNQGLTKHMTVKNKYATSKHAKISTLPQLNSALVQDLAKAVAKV

SMILES	IC50 [1]	IC50 [2]	IC50 [3]	IC50 (CDK7/Cyclin H/MNAT1)	IC50 ([4]; read-out: IC50)	IC50 ([4]; read-out: pIC50 (converted))	IC50 (K562 [5])	IC50 (MCF7 [6])	IC50 [7]	fold change (FC) (G-361)	viability at 50 µM (K562 [8])	viability at 50 µM (MCF7 [9])	viability at 50 µM [10]	IC50 [11]
COc1ccccc1-c1cc(Nc2cccc(CS(N)(=O)=O)c2)ncn1	3.95 µM	3.16 µM	4.96 µM	> 20 µM	–	–	–	–	–	–	–	–	–	–
c1cnc2[nH]cc(CCn3cc(-c4c[nH]c5ncccc45)nn3)c2c1	–	–	–	–	7.2 µM	7.94 µM	39.5 µM	87.1 µM	44.2 µM	1.2	58.6%	71.4%	53%	–
O=C(Cn1nncc1-c1cc2cccnc2[nH]1)c1c[nH]c2ncccc12	–	–	–	–	3 µM	3.16 µM	> 25 µM	> 25 µM	> 50 µM	2.2	91.1%	98%	96.3%	–
O=C(Cn1nncc1-c1c[nH]c2ncccc12)c1c[nH]c2ncccc12	–	–	–	–	1.1 µM	1 µM	> 25 µM	> 25 µM	> 50 µM	2.9	76.6%	75.2%	63%	–
c1cnc2[nH]c(-c3cn(CCCc4c[nH]c5ncccc45)nn3)cc2c1	–	–	–	–	8.7 µM	7.94 µM	> 25 µM	> 25 µM	> 50 µM	1.9	91.5%	80.5%	81.8%	–
c1ccc(-c2cn(CCc3c[nH]c4ncccc34)nn2)cc1	–	–	–	–	> 50 µM	100 µM	> 50 µM	> 50 µM	33.6 µM	3.1	65.7%	65.6%	43.3%	–
c1cnc2[nH]cc(CCCn3cc(-c4c[nH]c5ncccc45)nn3)c2c1	–	–	–	–	6.1 µM	6.31 µM	66.6 µM	60.7 µM	36.9 µM	3.9	72.1%	52%	70%	–
c1cnc2[nH]cc(CCCn3nncc3-c3c[nH]c4ncccc34)c2c1	–	–	–	–	2.7 µM	2.51 µM	> 25 µM	> 25 µM	33.4 µM	4.2	63.4%	59.9%	26.5%	–
O=C(CCn1nncc1-c1c[nH]c2ncccc12)c1c[nH]c2ncccc12	–	–	–	–	13.4 µM	12.6 µM	> 25 µM	> 25 µM	> 50 µM	3.3	73.8%	77.5%	78.7%	–
c1cnc2[nH]c(Cn3cc(-c4c[nH]c5ncccc45)nn3)cc2c1	–	–	–	–	18.4 µM	20 µM	> 50 µM	47.4 µM	> 50 µM	2.1	81.9%	84.5%	88.6%	–
O=S(=O)(c1ccccc1)n1cc(Cn2cc(-c3c[nH]c4ncccc34)nn2)c2cccnc21	–	–	–	–	25.8 µM	25.1 µM	> 25 µM	> 25 µM	> 50 µM	7.5	73.3%	78.7%	86.1%	–
c1cnc2[nH]c(Cn3cc(-c4cc5cccnc5[nH]4)nn3)cc2c1	–	–	–	–	1.9 µM	2 µM	> 25 µM	> 25 µM	> 50 µM	1.9	97.6%	74.8%	90.6%	–
O=C(Cn1cc(-c2c[nH]c3ncccc23)nn1)c1c[nH]c2ncccc12	–	–	–	–	29.3 µM	31.6 µM	> 25 µM	> 25 µM	> 50 µM	2.2	88%	83.5%	84.1%	–
O=C(NNC(=O)c1ccccc1O)Nc1cccc2c1C(=O)c1c-2n[nH]c1-c1ccc(O)cc1	–	–	–	–	–	–	–	–	–	–	–	–	–	0.00891 µM
Nc1ccc(CC(=O)Nc2cccc3c2C(=O)c2c-3n[nH]c2-c2ccc(O)cc2)cc1	–	–	–	–	–	–	–	–	–	–	–	–	–	0.038 µM
O=C(Cn1cc(-c2ccccc2)nn1)c1c[nH]c2ncccc12	–	–	–	–	> 50 µM	100 µM	> 25 µM	> 25 µM	> 50 µM	1.5	95.9%	82.8%	86.8%	–
O=S(=O)(c1ccccc1)n1c(-c2cn(CCCc3c[nH]c4ncccc34)nn2)cc2cccnc21	–	–	–	–	18 µM	20 µM	> 25 µM	> 25 µM	> 50 µM	1.8	89.2%	84.1%	86.8%	–

SMILES	IC50 [1]	IC50 [2]	IC50 [3]	IC50 (CDK7/Cyclin H/MNAT1)	IC50 ([4]; read-out: IC50)	IC50 ([4]; read-out: pIC50 (converted))	IC50 (K562 [5])	IC50 (MCF7 [6])	IC50 [7]	fold change (FC) (G-361)	viability at 50 µM (K562 [8])	viability at 50 µM (MCF7 [9])	viability at 50 µM [10]	IC50 [11]
c1cnc2[nH]c(-c3cn(CCc4c[nH]c5ncccc45)nn3)cc2c1	–	–	–	–	30 µM	31.6 µM	> 50 µM	58.5 µM	> 50 µM	4.5	67.2%	63.2%	59.1%	–
NC(=O)C(=O)NNC(=O)Nc1cccc2c1C(=O)c1c-2n[nH]c1-c1ccc(O)cc1	–	–	–	–	–	–	–	–	–	–	–	–	–	0.0191 µM
O=C(CCn1cc(-c2c[nH]c3ncccc23)nn1)c1c[nH]c2ncccc12	–	–	–	–	17.8 µM	20 µM	44.3 µM	64.7 µM	> 50 µM	4.5	65%	63.5%	61.3%	–
c1cnc2[nH]c(-c3cnnn3CCc3c[nH]c4ncccc34)cc2c1	–	–	–	–	27.6 µM	25.1 µM	> 25 µM	> 25 µM	> 50 µM	2	70%	74.4%	69.5%	–
O=S(=O)(c1ccccc1)n1c(-c2cn(CCc3c[nH]c4ncccc34)nn2)cc2cccnc21	–	–	–	–	> 25 µM	25.1 µM	> 25 µM	> 25 µM	> 50 µM	2.1	82.7%	76.2%	71.1%	–
O=C(CCn1nncc1-c1cc2cccnc2[nH]1)c1c[nH]c2ncccc12	–	–	–	–	36.1 µM	31.6 µM	> 25 µM	> 25 µM	> 50 µM	–	–	–	62.7%	–
O=S(=O)(c1ccccc1)n1cc(Cn2cc(-c3cc4cccnc4[nH]3)nn2)c2cccnc21	–	–	–	–	> 25 µM	25.1 µM	> 25 µM	> 25 µM	> 50 µM	1.6	90.2%	72.6%	76.4%	–
c1cnc2[nH]cc(CCn3nncc3-c3c[nH]c4ncccc34)c2c1	–	–	–	–	9.1 µM	10 µM	> 25 µM	> 25 µM	> 50 µM	1.9	59.2%	58%	65.7%	–
O=C(Cn1cc(-c2cc3cccnc3[nH]2)nn1)c1c[nH]c2ncccc12	–	–	–	–	9.2 µM	10 µM	> 25 µM	> 25 µM	> 50 µM	1.7	91.4%	84.9%	82%	–
Cn1ccc2ccc3c4[nH]c5cccc(Br)c5c4c4c(c3c21)C(=O)NC4=O	–	–	–	–	–	–	–	–	–	–	–	–	–	2.88 µM
O=C(CCn1cc(-c2cc3cccnc3[nH]2)nn1)c1c[nH]c2ncccc12	–	–	–	–	3.6 µM	3.98 µM	> 25 µM	> 25 µM	> 50 µM	1.2	75.8%	41.2%	62.4%	–
Cc1nc(C)c(-c2ccnc(Nc3ccc(N4CCN(C)CC4)cc3)n2)s1	–	–	–	–	–	–	–	–	–	–	–	–	–	1.02 µM
Cc1nc2ccccn2c1-c1ccnc(NC(=O)Nc2ccccc2)n1	–	–	–	–	–	–	–	–	–	–	–	–	–	10 µM
Cc1ccc(NC(=O)c2ccc(CN3CCN(C)CC3)cc2)cc1Nc1nccc(-c2cccnc2)n1 [IMATINIB]	–	–	–	–	–	–	0.73 µM	> 10 µM	–	–	–	–	–	–
CC[C@H](CO)Nc1nc(NCc2ccccc2)c2ncn(C(C)C)c2n1 [SELICICLIB]	–	–	–	–	–	–	30.9 µM	27.2 µM	20.8 µM	–	–	–	–	–
CC(C)[C@H](CO)Nc1nc(NCc2ccc(Cl)cc2)c2ncn(C(C)C)c2n1	–	–	–	–	–	–	–	–	–	–	–	–	–	0.0347 µM
